Screens deposited in PubChem by Johns Hopkins Ion Channel Center.
This is a sample that favours compounds with a hit; in the whole collection about 3.5% have one here.
MrgX1 PAM: allosterically activates human MrgX1 receptor signaling. MrgX1-HEK293, Fluo-4 calcium flux, FDSS; hits give high values. B-score at 10 µM. 0.63% of 310,000 active;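 active = plate-corrected calcium response at least 3 library SD above typical, normal starting fluorescence, not activating the receptor alone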;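 also: compound read alongside a low EC10 to EC30 dose of BAM8-22 agonist; peak minus trough fluorescence over baseline measured at the second addition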
Target sequence (Q96LB2 whole entry, looked up): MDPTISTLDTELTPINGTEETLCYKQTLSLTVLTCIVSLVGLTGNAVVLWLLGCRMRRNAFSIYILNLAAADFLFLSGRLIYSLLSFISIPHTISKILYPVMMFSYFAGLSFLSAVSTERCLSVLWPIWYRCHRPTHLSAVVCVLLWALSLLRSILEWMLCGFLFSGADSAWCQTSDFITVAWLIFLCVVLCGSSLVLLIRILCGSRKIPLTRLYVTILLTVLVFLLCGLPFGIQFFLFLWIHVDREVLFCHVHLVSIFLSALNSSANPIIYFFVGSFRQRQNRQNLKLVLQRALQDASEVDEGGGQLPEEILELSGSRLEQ
MrgX1 agonist: agonists of human MrgX1 receptor | MrgX1-HEK293 cells, Fluo-4 calcium fluorescence, agonist mode; hits give high values | B-score at 10 µM | 0.44% of 310,000 active | AID 588627;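 active = calcium response B-score plate-corrected fluorescence ratio at least 3 library SD, with starting fluorescence B-score inside 5 SD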
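Test system: HEK293 cells stably expressing human MrgX1 receptor; amount: 15,000 cells per well; doses: compound delivered in addition one of three; times: overnight plating before 1 h dye loading; detection: Fluo-4 NW calcium-flux fluorescence, kinetic read; read-out basis: B-scored fluorescence response ratio; controls: positive and negative controls per plate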
MrgX1 antag: antagonists of human MrgX1 receptor; Q96LB2; MRGX1-HEK293 calcium flux, Fluo-4, BAM8-22 antagonism; hits give low values; B-score at 10 µM; 1.3% of 310,000 active; AID 588676;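 active = calcium-response B-score plate-corrected more than 3 library SD below zero, starting fluorescence within 5 deviations, no agonist response on first addition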;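 also: peak minus trough fluorescence over baseline after final BAM8-22 challenge near maximal dose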
RGS4 pot: RGS4 potentiation or activation; HEK293 M3R/inducible RGS4, carbachol calcium flux Fluo4; hits give low values; B-score at 10 µM; 0.92% of 310,000 active;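 active = B-score of the integrated calcium signal more than 4 SD below the library mean, with starting fluorescence not abnormally high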;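 also: negative B-score means reduced calcium response which marks RGS4 activation or potentiation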
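Also added: carbachol at ECmax as muscarinic agonist stimulus; Assay system: HEK293 cells with stable M3R and inducible RGS4; Timing: overnight RGS4 induction, 30 min dye load 37 °C, 20 min compound RT; Measured by: Fluo4-AM (2 µM) calcium-flux fluorescence, kinetic read.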
RGS4 inh: inhibitors of human RGS4 | P49798 | HEK293 M3R/RGS4 inducible, Fluo-4 calcium flux; hits give high values; triggered by carbachol at its EC20 | B-score at 10 µM | 0.45% of 310,000 active;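 active = B-score, a plate-corrected calcium signal, over three deviations above library mean, with baseline fluorescence within five deviations of library mean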;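 also: RGS4 expression induced by doxycycline in cells with stable M3 receptor; B-score is computed from the integrated fluorescence ratio over baseline after carbachol; higher B-score means a larger calcium signal and so more RGS4 inhibition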
Target sequence (P49798 whole entry, looked up): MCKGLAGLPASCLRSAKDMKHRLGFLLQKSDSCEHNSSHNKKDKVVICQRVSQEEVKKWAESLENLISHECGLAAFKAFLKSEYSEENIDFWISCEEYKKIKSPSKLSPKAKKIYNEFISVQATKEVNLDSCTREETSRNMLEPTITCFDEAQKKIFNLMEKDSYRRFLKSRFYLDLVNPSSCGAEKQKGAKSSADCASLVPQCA
MrgX1 ag confirm: reconfirmed activator of human MrgX1 receptor signaling; AID 602412; activation, % at 10 µM; 78% of 600 active; MrgX1-HEK293, Fluo-4 calcium fluorescence, FDSS; shares compounds with MrgX1 agonist;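 active = calcium signal rise, corrected for plate position, at least 3 library SD high, with starting brightness within 5 such deviations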
HEK293 Ca flux: activity in parental HEK293 cells lacking MrgX1; fluorescence ratio F(max-min)/F0 at 10 µM; AID 624111; shares compounds with MrgX1 antag; 2% of 4,000 active; Fluo-4 calcium fluorescence, FDSS;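 active = duplicate-averaged calcium fluorescence ratio at least three times the standard deviation of buffer wells, a nonspecific response in parental cells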
HEK293 Ca counter: counter-screen for MrgX1 allosteric activators: effect in parental HEK293 cells; parental HEK293 calcium flux, Fluo-4 fluorescence ratio; hits give high values; 0.4% of 4,000 active; fluorescence ratio F(max-min)/F0 at 10 µM; shares compounds with MrgX1 antag;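 active = calcium fluorescence ratio, averaged over duplicates, at least 3 SD of the buffer-well ratio, meaning a nonspecific response in receptor-free cells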;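 also: untransfected parental HEK293 lacking MrgX1 used as counterscreen for MrgX1 allosteric activators; fluorescence change taken during the second addition on a kinetic imager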
HEK293 Ca cntr2: MrgX1 activator counter-screen hit in parental HEK293 cells | shares compounds with MrgX1 antag | Fluo-4 calcium fluorescence (FDSS); hits give high values | fluorescence ratio F(max-min)/F0 at 10 µM | 8.7% of 4,000 active | AID 624115;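 active = calcium fluorescence ratio at least three times the spread of buffer wells, meaning a non-specific response in parental cells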
Active calls of the source: *.

How did CCOc1ccc(CNCCN2CCCC2)cc1 do in these assays?
MrgX1 PAM: inactive; MrgX1 agonist: inactive; MrgX1 antag: inactive; RGS4 pot: inactive; RGS4 inh: inactive

Results for O=C(CSc1nnc(-c2ccccc2)n1Cc1ccccc1)N1CCOCC1 ?
MrgX1 PAM: inactive; MrgX1 agonist: inactive; MrgX1 antag: inactive; RGS4 pot: inactive; RGS4 inh: inactive

Results for c1ccc2c(c1)[nH]c1c(N3CCSCC3)ncnc12 ?
MrgX1 PAM: inactive; MrgX1 agonist: 32*; MrgX1 antag: inactive; MrgX1 ag confirm: 186%*; HEK293 Ca flux: inactive; HEK293 Ca counter: inactive; HEK293 Ca cntr2: inactive

What do the screens show for `COc1cccc(-n2c(SCC(=O)NCC3CCCO3)nc3c([nH]c4ccccc43)c2=O)c1` (centres undefined)?
MrgX1 PAM: inactive; MrgX1 agonist: 30*; MrgX1 antag: inactive; RGS4 pot: inactive; RGS4 inh: inactive; MrgX1 ag confirm: 99%*; HEK293 Ca flux: inactive; HEK293 Ca counter: inactive; HEK293 Ca cntr2: inactive

Results for Nc1nc(-c2ccc3c(c2)CCO3)cs1 ?
MrgX1 PAM: inactive; MrgX1 agonist: 38*; MrgX1 antag: inactive; RGS4 pot: inactive; RGS4 inh: inactive; MrgX1 ag confirm: 175%*; HEK293 Ca flux: inactive; HEK293 Ca counter: inactive; HEK293 Ca cntr2: inactive

How did CCn1c(COC(=O)CNC(=O)c2ccccc2)nc2cc(S(=O)(=O)N(C)C)ccc21 do in these assays?
MrgX1 PAM: inactive; MrgX1 agonist: inactive; MrgX1 antag: inactive; RGS4 pot: inactive; RGS4 inh: inactive

Results for O=C(C#Cc1ccccc1)c1ccco1 ?
MrgX1 PAM: inactive; MrgX1 agonist: 44*; MrgX1 antag: inactive; RGS4 pot: inactive; RGS4 inh: inactive; MrgX1 ag confirm: 240%*; HEK293 Ca flux: inactive; HEK293 Ca counter: inactive; HEK293 Ca cntr2: inactive

How did Clc1ccc(-c2nc(N3CCCCC3)nc3ccccc23)cc1 do in these assays?
MrgX1 PAM: inactive; MrgX1 agonist: inactive; MrgX1 antag: inactive; RGS4 pot: inactive; RGS4 inh: inactive

Results for CN(C)S(=O)(=O)c1cccc(COC(=O)Cc2c(F)cccc2Cl)c1 ?
MrgX1 PAM: inactive; MrgX1 agonist: inactive; MrgX1 antag: inactive; RGS4 pot: inactive; RGS4 inh: inactive

Results for COc1ccc(Nc2nc(N)nc(CSc3nnc(N)s3)n2)cc1 ?
MrgX1 PAM: inactive; MrgX1 agonist: inactive; MrgX1 antag: inactive; RGS4 pot: inactive; RGS4 inh: inactive

How did CN(C)c1nc(N)c(C(=O)N=C(N)N)nc1Cl do in these assays?
MrgX1 PAM: inactive; MrgX1 agonist: 35*; MrgX1 antag: inactive; RGS4 pot: inactive; RGS4 inh: inactive; MrgX1 ag confirm: 170%*; HEK293 Ca flux: inactive; HEK293 Ca counter: inactive; HEK293 Ca cntr2: inactive

Results for Cc1ccc(NS(=O)(=O)c2ccc(C(=O)N3CC(C)CC(C)C3)cc2)cc1 (centres undefined) ?
MrgX1 PAM: inactive; MrgX1 agonist: 28*; MrgX1 antag: inactive; RGS4 pot: inactive; RGS4 inh: inactive; MrgX1 ag confirm: 151%*; HEK293 Ca flux: inactive; HEK293 Ca counter: inactive; HEK293 Ca cntr2: 71*

Results for Cc1c(C(O)CN2CCN(Cc3ccc4c(c3)OCO4)CC2)c2ccccc2n1C (centres undefined) ?
MrgX1 PAM: inactive; MrgX1 agonist: 33*; MrgX1 antag: inactive; RGS4 pot: inactive; RGS4 inh: inactive; MrgX1 ag confirm: inactive; HEK293 Ca flux: inactive; HEK293 Ca counter: inactive; HEK293 Ca cntr2: inactive
